Measurements published in the EternaBench riboswitch data.

Test system: MS2 coat protein
Experiment: apparent Kd, MS2 coat protein; higher = weaker binding; RNA-MaP array; FMN 200 µM where present
How it was run: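 In 100 mM Tris-HCl pH 7.5, 80 mM KCl, 4 mM MgCl2, BSA, DTT, yeast tRNA and Tween-20, SNAP-549-labelled MS2 coat protein was titrated from 0.7 or 1.5 nM, doubling to 3 µM, over designs transcribed by stalled E. coli RNA polymerase on Illumina sequencing-chip clusters. This was done first without ligand, then with ligand held constant. After green signal was normalised to red-channel RNA signal and control-cluster median Fmax, the apparent Kd was taken as the median of filtered per-cluster binding-curve fits.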

[1] = designed as: OFF switch for flavin mononucleotide, no ligand
[2] = ligand present: flavin mononucleotide, designed as: OFF switch for flavin mononucleotide
[3] = designed as: ON switch for flavin mononucleotide, no ligand
[4] = ligand present: flavin mononucleotide, designed as: ON switch for flavin mononucleotide

Row | Sequence | apparent Kd [1] | apparent Kd [2] | apparent Kd [3] | apparent Kd [4]
1 | CCUCAGUAAGGAUAUCAGCUUAUGGAGGUGGUAAUGAGAGCUGAGAAGGUACAUGAGGAUCACCCAUGUUAGUU | 57 nM | 102 nM | – | –
2 | CGCAACAUACAGAAGGAGUUAUUGAGAGGUUUACUAGGAUAUGUUCACAUGAGGAUCACCCAUGUCGUUUGGGAUUUUGUUGCG | 125 nM | 51.3 nM | – | –
3 | UGUCGGAGCAGAGGAUAUUACAUGAGGAUCACCCAUGUAUGAACCAAUAGCUGGAGACAGCAAUGUAAGAAGGCUGCUCCGACA | 12.2 nM | 171 nM | – | –
4 | CGUAGCUCCUGUUCGAAUCUCCGUGAGGAUAUCUUCAGACAUGAGGAUCACCCAUGUACAAAGGAAGAGAAGGCACGGUCCGAU | – | – | 4.86 nM | 4.33 nM
5 | AAUAACAGAGGAUAUACUAUUUUAUGUAUUUAUUAUUUUGAACAUGAGGAUCACCCAUGUAGAAGGCUGAUUAA | 29.6 nM | 27.2 nM | – | –
6 | GUCAGCUCGUGAGGAUAUACAUGUGCUGGAUACAGCAUUAUAUUUUUCACAUGAGGAUCACCCAUGUAGAAGGCACGAGCUGAU | 16.6 nM | 29.9 nM | – | –
7 | CUGUGACGGUGCGCAAGUGGACGGAGAAGGCAGACAUGAGGAUCACCCAUGUGAGCCUGCUAUUCUGAGGAUAUCCGUUCGUAC | 27 nM | 132 nM | – | –
8 | AUUGAUAGCACAGGAUAUUGAGAUUUGAAUUGACAAGAAGGGUGUACAUGAGGAUCACCCAUGUAAUGGCUGCCUCGUUGAUUA | 57.8 nM | 132 nM | – | –
9 | AUACCACGAGGAUAUCGUCUAUUUUACAUGAGGAUCACCCAUGUUAUCUUUGUUUUGUUUCGAGAAGGCGUGUUUU | 25.1 nM | 17.1 nM | – | –
10 | GUGUAGACAGGAUAUGCUUUGAGCGUAUGAGAGUAGGCUCGACAUGAGGAUCACCCAUGUAGAAGGGUCUACAC | 12.4 nM | 13.2 nM | – | –
11 | AGUUAAUAUCGAGGAUAUCCUCAUAGACAUGAGGAUCACCCAUGUUAACAUGGAGAAGGCGAUAUUAACAGCAUGUUACAUGCA | – | – | 231 nM | 26.8 nM
12 | AUCAGCUCGUCAGGAUAUACGUCACUGCGACAGCAGUGUGGUAAGAUCACAUGAGGAUCACCCAUGUAGAAGGGACGAGCUGAU | 14.2 nM | 297 nM | – | –
13 | CUAUUUUUACAGAAGGUUUAAUACUAUGUAUGAGAAGGAUAUGUAACAUGAGGAUCACCCAUGUUUUAUUUAUAUGAGGUUCGU | 13.4 nM | 11.4 nM | – | –
14 | UGCAUGCUAGGAUAUACGGGACAUUAGGGUUCGUCGUAUGGACAUGAGGAUCACCCAUGUAGAAGGAGCGUGCU | 18.6 nM | 44.5 nM | – | –
15 | UUUUUGUCAGGAUAUGACUAGAUGCACGUUAGUGUAUUUACUUAGAAGGGACAUGAGGAUCACCCAUGUAUUCC | 30.7 nM | 26.7 nM | – | –
16 | GUCGUGUGAGGAUAUGCACGAGUGACAGGGAGGCUGUCACAGCAGAAGGUACAUGAGGAUCACCCAUGUGAAAU | 29.1 nM | 24.2 nM | – | –
17 | UGUACUCAAAGAGUACCAAUACGAACAUGAGGAUCACCCAUGUAGGAUAUGCUACUCAAAGAGUAGCAGAAGGACAUGUGCCUA | 19 nM | 76.3 nM | – | –
18 | AUACGGGCCCAGAAGGUGCCAGCGAGAGCUGCACAUGAGGAUCACCCAUGUUGUCGGUGACGACGCAAGGAUAUGGGCCCGUAU | – | – | 23.4 nM | 6.63 nM
19 | ACUUCACAUGAGGAUCACCCAUGUGAGGAUAUCGUCGAGGAUGUAAUGCCAUCCGUGGCGAGAAGGCGCAUGGU | 29.9 nM | 77.7 nM | – | –
20 | GGGUCGUCAGGAUAUACAUGAGGAUCACCCAUGUGACCACACUUACCUAUCGCUCGCUGUAGAAGGGAUGAUGA | 30.3 nM | 27.1 nM | – | –
21 | CUCUUUUAAGGAUAUACAUGAGGAUCACCCAUGUGCAUAGGUAUGUCCGGGUCCUGGAGUAGAAGGUGGGACGG | 70.3 nM | 58.4 nM | – | –
22 | CUUUUGUGAGGAUAUUAGUAGUAAAUAAAUUAAAUUACUACUGAGAAGGCACAUGAGGAUCACCCAUGUUCCUC | 31.3 nM | 243 nM | – | –
23 | GCAGCGUAUGUAGGAUAUCGGUCAGUUUCUGAUCGAGAAGGACAUGAGGAUCACCCAUGUAAAUUACCGACAUUGUCGGGCUGC | 6.5 nM | 8.25 nM | – | –
24 | UUAUUUAGGUAGGAUAUCGAUACUAAUUAUUAUCGAGAAGGGUCUACAUGAGGAUCACCCAUGUUAGCAUGUUU | 28 nM | 27.7 nM | – | –
25 | AGGGAUAAAGGAUAUACAUGAGGAUCACCCAUGUUGAGGAAAGUGAGAGGUGGCGAUAGUAGAAGGUUAGGUGG | 92.6 nM | 70.1 nM | – | –
26 | GUCGGAAACGACAAAAGUAUGGAUCCAGAAGGCAUGAAACAUGAGGAUCACCCAUGUCUAAGACAUGAGGAUAUGGAUCCAUAC | – | – | 7.11 nM | 3.78 nM
27 | AUCAGCUCGUCAGGAUAUACGUCACUGCGUCAGCAGUGUGGUAAGAUCACAUGAGGAUCACCCAUGUAGAAGGGACGCGCUGAU | 13.3 nM | 226 nM | – | –
28 | AAAAAACAUGAGGAUCACCCAUGUGAGGAUAUGCUAAAAAAAUCCGCAUGAAAAAAUAGCAGAAGGCACAUAAA | 32.9 nM | 106 nM | – | –

Row | Sequence | apparent Kd [1] | apparent Kd [2] | apparent Kd [3] | apparent Kd [4]
29 | GUCUCGAUGUAGAAGGCCGCGUCCGGCUCACGCGGAGGAUAUACAUGAGGAUCACCCAUGUGUCUGUGGCUAAUAUGGUACGGA | 41.8 nM | 234 nM | – | –
30 | GACAUGAGGAUCACCCAUGUCCCUCCAGAAGGCUGGCGCGCGAAACCUAAAUCAGUUCCGGGCACAGAGGAUAUGGGCGGUUGG | – | – | 164 nM | 34.3 nM
31 | UGUAUGGACAGAGGAUAUGCCGAUAGGAUCUACUAUCGAAGAAUCCUCACAUGAGGAUCACCCAUGUAGAAGGCUGUUCAUACU | 8.2 nM | 34.1 nM | – | –
32 | GUAGAGUAAGGAUAUGUAGAAUAGGAUAGAAUGGUUAGAAUGCAGAAGGUACAUGAGGAUCACCCAUGUAAUGU | 22.1 nM | 21.1 nM | – | –
33 | CUUAAGGCAGGAUAUGCUUUUUGUGACAUGAGGAUCACCCAUGUGAUGCAGUUUGGGUUUGCAGAAGGGCCUGAGU | 111 nM | 61.1 nM | – | –
34 | GCGUUCUUGUAGAAGGUACAUACAAUCUCUUUUUAACACAUGACACAUGAGGAUCACCCAUGUUGUAAGGAUAUACAUGAACGC | – | – | 8.7 nM | 8.86 nM
35 | GGGUUUGGAGGAUAUACAAUGGGUUUGGGAAACCGGGCCCUACAUGAGGAUCACCCAUGUAGAAGGCCGGGCCC | 14.8 nM | 15.8 nM | – | –
36 | CGUGCAAAUGUAGGAUAUGGUUAUCUAUGUCUAGUUACUAGACAUAGAUAACCAGAAGGACAUGAGGAUCACCCAUGUAGCACG | 6.7 nM | 21.6 nM | – | –
37 | ACUAAUUAGUGAGGAUAUACAUAAUUUAUAACUGUAGAAGGCACAAACCUCAAGACAUGAGGAUCACCCAUGUGGUAUAUAGAU | 169 nM | 388 nM | – | –
38 | GUGAAGAUAGCAGGAUAUCUAUUUCCUACAUGAGGAUCACCCAUGUAGGUGAUCAGCCGAGUAAAGGAGAAGGGCUAUCUUUAC | – | – | 22.8 nM | 9.29 nM
39 | GGCUCUAGAGGAUAUACAAACUGAUCCUCAGAGCGCCGGCUACAUGAGGAUCACCCAUGUAGAAGGUUGGAGUC | 15.6 nM | 13.1 nM | – | –
40 | AGAGCCUCGUGAGGAUAUACAUGAGGAUCACCCAUGUAAAUGAAAGAUAACGAGGAAACUCGAAUGUAGAAGGCACGAGGCUCA | 24.4 nM | 182 nM | – | –
41 | GAUUGAGAGCAGGAUAUCUUAGAAAUGUAUUAAAGAGAAGGGCUCACAUGAGGAUCACCCAUGUGGUCCUAGAU | 20.2 nM | 175 nM | – | –
42 | CAGCGGCAAGGAUAUACAUGAGGAUCACCCAUGUGGUCCCGCUAUAGUAACUUAGCUUGUAGAAGGUGCAGCUA | 36.5 nM | 218 nM | – | –
43 | GGCCGAAUGGUCUAGGUGCACUUACAUGAGGAUCACCCAUGUCAGGAUAUCUUACGGGUCUCGUAAGAGAAGGGACAUCGCUAU | 52.2 nM | 215 nM | – | –
44 | GACAUGGUCUAGAAGGCCUAUCUAUUUAAGUACGAUUUAGAACAGCAUAGGAGGAUAUGGCUAACAUGAGGAUCACCCAUGUUC | – | – | 49 nM | 23.3 nM
45 | GGUCUUCAAGUCAGGAUAUCGUCUAAUCGAUCUAACGAGAAGGGACAUGAGGAUCACCCAUGUCGUCUCAUCAG | 19.1 nM | 28.5 nM | – | –
46 | AUUUUUUGUCAUGUACAUGAGGAACAUGAGGAUCACCCAUGUAGAAGGAAUUUUUUUAAGUUUAGUUAGGAUAUACAUAUAUUA | 47.7 nM | 28.6 nM | – | –
47 | CCUCCCUGAGGAUAUCCAUCCUCAUACAUGAGGAUCACCCAUGUUCAUCCGUGGCUACCCGGAGAAGGCAGCUCUG | 321 nM | 290 nM | – | –
48 | UCGAUUAUACAAGGAUAUCAAUUGUAAUUGAGACUUACAUGAGGAUCACCCAUGUUAAUAUUUUUUGAGAAGGUGUAUUUUCAG | – | – | 47.3 nM | 26.8 nM
49 | AUGGACGUCGUAGGAUAUGUAGGAUUCUCGUACAUGAGGAUCACCCAUGUUGACGUCGAGGACGGACAGAAGGGCGGUGUCCAU | – | – | 42.3 nM | 8.01 nM
50 | AGCUGUGGCCGAGGAUAUCUAAUAAUCCCAACCGAAAUAUAAUCGGACAUGAGGAUCACCCAUGUAGAGAAGGCGGUCUCAGCA | 143 nM | 307 nM | – | –
51 | GGAUGCCGCUCAGGAUAUGUGGGUUGUCUAGUAUCUAGAUUCCACAUGAGGAUCACCCAUGUAACACAGAAGGGAGAUGGUGAU | – | – | 526 nM | 23.2 nM
52 | UUACUCAUGUAAGGAUAUGCAGCCGAAACGGCUGCAGAAGGUACUAUAAUACAUGAGGAUCACCCAUGUCUUUUUAAUUUAGAC | – | – | 51.2 nM | 78 nM
53 | UAGAAGUCAGGAUAUCCAGCUCGUCACUUGCGUGAUGAGUUGGAGAAGGGACAUGAGGAUCACCCAUGUAAAGG | 152 nM | 242 nM | – | –
54 | AAAAUCUAUAGAGGAUAUCGUUCUUAAAGAGAAUGAGAAGGCUAACAAUCAUGAGGACAUGAGGAUCACCCAUGUUGUGACCAU | – | – | 19.1 nM | 9.71 nM
55 | AAAUCAGUAGGAUAUACGAUUUUAUGCUAGAUAGAGGGACCACAUGAGGAUCACCCAUGUAGAAGGACUAGAUA | 20.2 nM | 21.4 nM | – | –
